Sampled rows, rich in hits. Any-hit rate of the full collection: about 0.85%.
V1R ag counter: agonists of human V1a receptor, primary screen, counter-screen for OXTR agonist project, fluorescence, CHO-V1R cells. Vasopressin V1a receptor (Homo sapiens), P37288. Fluo-8 calcium fluorescence, agonist mode; 0% DMSO, 100% 3 nM vasopressin. activation, % at 3 µM. 320,000 tested, 0.25% active. AID 2797, 2010;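 active = activation above the mean activation of all tested compounds plus 3 SD, per screening run, cut at about 20% in these data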;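 also: signal is peak over basal fluorescence ratio across a 100 second FLIPR read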
OXTR potentiate: human OXTR potentiators, primary screen, fluorescence, CHO-OTR cells, Fluo-8 calcium; Fluo-8 calcium fluorescence, potentiator mode; 0% = oxytocin EC15, 100% = EC100; Oxytocin receptor (Homo sapiens), P30559; 320,000 tested, 0.061% active; activation, % at 3 µM; AID 2445, 2010;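 active = activation above that plate's cutoff, the mean activation of tested compounds plus 3 SD, cut at about 6.6% in these data, passing the limit was not always enough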;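 also: 100% uses oxytocin at 75 nM as the full agonist control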
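Material: CHO-OTR cells, human receptor; compound dosing: single dose, 3.0 µM nominal final compound concentration; schedule: 6 min compound pre-incubation at room temperature, 100 s kinetic read; measured by: kinetic Fluo-8 calcium fluorescence; read-out basis: % activation vs EC15 and EC100 oxytocin; controls: EC15 oxytocin alone as 0%, 75 nM oxytocin as 100%; replicates: singlicate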
CRFR2-BP ag: agonists of CRF-BP/CRF-R2 complex, primary screen, cell-based, HEK293, calcium dye fluorescence, uHTS; CRF-binding protein / CRF receptor 2 complex (human); calcium dye fluorescence (FLIPR); percent of saturating CRF peptide response; activation, % at 13.2 µM; 350,000 tested, 0.46% active; AID 588473, 2011;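 active = activation of at least 50%, plus an integration ratio under a set limit after plate pattern correction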;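 also: plate controls were neutral control wells without compound for no effect and CRF at EC100 for full effect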
OXTR agonist: human OXTR agonists, primary screen, fluorescence, CHO-OTR cells, Fluo-8 calcium; activation, % at 3 µM; AID 2435, 2010; 320,000 tested, 0.32% active; Fluo-8 calcium fluorescence; normalized: DMSO 0%, oxytocin 100%; Oxytocin receptor (Homo sapiens), P30559;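 active = activation above the mean of all tested compounds plus 3 SD, cutoff set per screening run, cut at about 20% in these data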;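 also: peak over basal fluorescence ratio from a 100 s FLIPR kinetic read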
TRPML3 ag: human TRPML3 channel agonists, primary screen, cell-based, HEK293 TRPML3-YFP, Fluo-8 calcium fluorescence, 3 µM; AID 1448, 2008; Mucolipin-3 (Homo sapiens), Q8TDD5; 220,000 tested, 0.29% active; activation, % at 3 µM; 100% = the carbachol control signal;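 active = activation above its plate's cutoff, the mean activation of the plate's test wells plus 3 SD, cut at about 12% in these data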;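 also: 0% = DMSO only wells and 100% = carbachol wells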
Target sequence (Q8TDD5 whole entry, looked up): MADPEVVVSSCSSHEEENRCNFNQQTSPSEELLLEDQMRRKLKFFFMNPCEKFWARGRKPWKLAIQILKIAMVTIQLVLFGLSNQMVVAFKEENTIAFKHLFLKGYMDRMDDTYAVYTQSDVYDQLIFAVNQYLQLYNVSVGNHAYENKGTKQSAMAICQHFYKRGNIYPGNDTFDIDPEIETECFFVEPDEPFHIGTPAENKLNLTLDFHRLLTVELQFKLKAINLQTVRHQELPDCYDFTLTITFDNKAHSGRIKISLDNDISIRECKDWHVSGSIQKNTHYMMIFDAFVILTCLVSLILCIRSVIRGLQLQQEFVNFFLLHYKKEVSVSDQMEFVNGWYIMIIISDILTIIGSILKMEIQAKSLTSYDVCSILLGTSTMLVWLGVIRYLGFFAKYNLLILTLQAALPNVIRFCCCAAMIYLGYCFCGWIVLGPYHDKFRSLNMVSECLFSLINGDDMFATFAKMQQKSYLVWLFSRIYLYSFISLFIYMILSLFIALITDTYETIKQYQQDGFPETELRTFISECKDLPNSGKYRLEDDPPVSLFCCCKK
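Test system: TRPML3-YFP stable HEK293 cells. Doses: single point at 3 µM. Incubation: dye loading 1 h 37 °C then 30 min ambient, 125 s read. Signal: Fluo-8 calcium dye fluorescence, ex 470-495, em 515-575 nm. Measure: percent activation from peak-to-basal fluorescence ratio, scaled between DMSO and carbachol.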
TRPN1 ag: zebrafish TRPN1 channel agonists, primary screen, cell-based, HEK293, calcium fluorescence; 220,000 tested, 0.18% active; HEK293 zebrafish TRPN1-YFP, Fluo-8 calcium fluorescence; 100% = response to 87 µM carbachol; transient receptor potential cation channel N1 (TRPN1/NompC), Danio rerio; activation, % at 3 µM;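 active = activation above its plate's cutoff, the mean activation of test wells on that plate plus 3 SD, cut at about 19% in these data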;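 also: 0% = DMSO alone and 100% = 87 µM carbachol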
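Control set: carbachol 87 µM as high control, DMSO as low control; system: HEK293 stable line with zebrafish TRPN1-YFP; read-out: % activation versus carbachol response; detection: intracellular calcium fluorescence with Fluo-8; doses: single test compound dose, 3 µM nominal, 0.3% DMSO; schedule: dye 1 h 37 °C plus 30 min RT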
Numbers without * were called inactive; nt = no result given.

SMILES	V1R ag counter	OXTR potentiate	CRFR2-BP ag	OXTR agonist	TRPML3 ag	TRPN1 ag
CCN(CC)Cc1c(C(=O)N/N=C/c2c(Cl)cccc2Cl)nnn1-c1nonc1N	0	-14	0	-1	nt	nt
Oc1c(N=Nc2ccccn2)ccc2ccccc12	-1	0	99*	1	0	-2
CC(C)=CCC[C@](C)(O)C1CC[C@]2(C)C1[C@H](O)CC1[C@@]3(C)CC[C@H](O[C@@H]4O[C@H](CO)[C@@H](O)[C@H](O)[C@H]4O[C@@H]4O[C@H](CO)[C@@H](O)[C@H](O)[C@H]4O)C(C)(C)C3CC[C@]12C (some centres not stated)	38*	-12	1	70*	nt	nt
CC(C)c1cc(=O)oc2c3c4c(cc12)CCCN4CCC3	-1	-4	8	-1	0	0
COc1ccc(NC(=O)CSc2ccc3c4c(cccc24)C(=O)c2ccccc2-3)cc1	9	-16	104*	8	4	5
CCCCOc1ccc(-c2nnn(CC(=O)Nc3ncc(CC(=O)OCC)s3)n2)cc1	27*	-19	12	33*	0	2
Cc1cc(C)cc(-n2c(C)nc3cc(C(=O)O)ccc32)c1	0	-7	-1	0	1	1
Nc1ccccc1C(=O)N1CCc2ccccc21	-1	1	0	-1	nt	nt
O=[N+]([O-])c1ccccc1N/N=C/c1c[nH]c2ccccc12	0	-14	0	-1	-1	-4
CCOCCCNc1nc2c(C)cccn2c(=O)c1/C=C1\SC(=S)N(CC(C)C)C1=O	1	-14	170*	1	1	0
CCCCn1c(N)c(N(CC(C)C)C(=O)Cc2ccc(S(=O)(=O)N3CCOCC3)s2)c(=O)[nH]c1=O	nt	nt	54*	nt	nt	nt
CC(C)c1ccc(C2OCC(C)([N+](=O)[O-])CO2)cc1 (configuration not stated)	nt	nt	4	nt	nt	nt
O=S(=O)(c1ccc(S(=O)(=O)N2CCCC2)cc1)N1CCCCC1	1	-4	1	1	nt	nt
CC(C)(C)S(=O)(=O)/C(C#N)=N/Nc1ccc(Cl)cc1	11	-13	47	15	11	21*
COc1cc(/C=C(\C#N)c2nc3c(s2)CCCC3)ccc1O	57*	-24	nt	60*	11	6
Cc1ccc(NC(=O)c2ccccc2NS(=O)(=O)c2ccc(Cl)s2)cc1	9	-12	65*	15	13*	27*
COc1cc(/C=C2\SC(=S)N(NC(=O)c3cccnc3)C2=O)ccc1O	14	-7	18	11	7	10
O=C(Nc1nnc(-c2ccc(F)cc2)o1)c1cccc([N+](=O)[O-])c1	8	-14	38	14	1	0
O=C(COc1ccc(F)cc1Cl)Nc1ccc(S(=O)(=O)Nc2nccs2)cc1	-1	-1	-1	0	nt	nt
COc1ccc(-c2cc(C(F)(F)F)c3c(N)c(C(=O)NCCSC)sc3n2)cc1	1	0	66*	3	nt	nt
COC(=O)c1scc(C)c1NC(=O)c1ccccc1F	-1	-9	204*	-2	nt	nt
CN(C)c1ccc(/C=C2\SC(=O)N(CC(O)Cn3c4ccccc4c4ccccc43)C2=O)cc1 (configuration not stated)	6	-10	96*	5	0	1
O=c1oc2c3c4c(cc2c(C(F)(F)F)c1CCN1CCOCC1)CCCN4CCC3	33*	-12	708	34*	10	20*
COc1ccc(/C=C2\SC(c3ccc(C)cc3)=NC2=O)cc1OC	1	-6	132*	3	2	3
O=[N+]([O-])c1ccc(N(c2ccccc2)c2ccccc2)cc1	4	-7	54*	3	1	1
SMILES	V1R ag counter	OXTR potentiate	CRFR2-BP ag	OXTR agonist	TRPML3 ag	TRPN1 ag
Cc1nc2ccc(Br)cc2c(=O)n1Cc1cccs1	2	4	-6	-3	nt	nt
Cc1cccc(CCN2CCN=C2Nc2ccccc2)c1	2	-10	56*	4	nt	nt
CN=C1SC(CC(=O)NCCc2ccc(OC)c(OC)c2)C(=O)N1C (configuration not stated)	47*	-13	-3	34*	0	0
CSCC(C)N1CCC(N2CCC(C(=O)NCc3ccccn3)CC2)CC1 (configuration not stated)	1	-7	1	0	nt	nt
[O-][n+]1c2c(c3c4non(O)c4ccc31)CCCC2	8	-14	85*	13	0	4
COc1ccc(NC(=O)CSc2nnc(C)c3ccccc23)cc1	0	-4	0	0	nt	nt
COc1ccccc1CNC(=O)CN1C(=O)NC2(CCCc3sccc32)C1=O (configuration not stated)	0	-9	0	0	nt	nt
Cc1cc(-c2ccc(N3CCOCC3)cc2)nc2ccccc12	2	-2	58*	0	2	1
COc1ccc(CCn2c(-c3cc([N+](=O)[O-])cc([N+](=O)[O-])c3)nc3nc4ccccc4nc32)cc1OC	-1	12*	0	1	1	-1
COc1ccccc1N1C(=O)C2C(C(=O)c3ccccc3)=NN(c3ccc(C)cc3)C2C1=O (configuration not stated)	9	-11	91*	6	1	3
COc1ccc(OC)c(/C=C2\SC(=S)N(Cc3cccnc3)C2=O)c1	1	0	136*	2	1	4
O=C(N/N=C/c1cc(Br)cc(Br)c1O)c1ccncc1	12	-24	167*	9	4	4
C#CCN(C(=O)c1cc(COc2cccc(C(F)(F)F)c2)on1)C1CCCCC1	3	-13	1	0	nt	nt
O=C(O)c1sccc1SCc1ccc(Cl)c(Cl)c1	22*	-22	-2	19	0	0
O=C(c1cc(Cl)nc2ccccc12)N1CCc2ccccc2C1	-1	-12	-2	-2	-2	-1
COC(=O)COc1ccc(Oc2nc(SC)nc(N(C)C)n2)nn1	1	-10	55*	1	0	1
O=C(NC(=O)c1ccccc1O)c1ccc(C(F)(F)F)cc1	18	-21	55*	14	2	6
COc1ccccc1CCNC(=O)CSc1ccc(-c2cccs2)nn1	-1	1	-6	0	20*	33*
CC(OC(=O)/C(C#N)=C/c1ccc(N(C)C)cc1)C(=O)N(C)c1ccccc1 (configuration not stated)	16	-21	nt	11	nt	nt
